According to ChEMBL document CHEMBL6134766, “Design, synthesis, and evaluation of benzhydrylpiperazine-based novel dual COX-2/5-LOX inhibitors with anti-inflammatory and anti-cancer activity” (RSC Med Chem, 2025):
The source made the active and inactive calls. The calls are words filed in the database; no cut-off is given here.

Experiments:
Rattus norvegicus [1] = assay: Anti-inflammatory activity in carrageenan-induced paw edema Wistar rat model assessed as swelling thickness of paw at 5 mg/kg, po measured after 1 hr by digital vernier caliper (reference value: 8.47 +/- 0.25 millimeter); assay type: functional
Rattus norvegicus [2] = assay: Anti-inflammatory activity in Wistar rat assessed as reduction in ADP/collagen-induced platelet aggregation at 20 mg/kg, po; assay type: functional, organism-based
Summary of the method: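 Platelet-rich plasma from treated rats (n = 6/group) adjusted to 4 × 10^8 platelets per ml in Tyrode's buffer. Absorbance read at 570 nm, then aggregation induced with ADP plus 5 μg ml−1 collagen. Plates incubated 5 min at 37 °C with shaking and absorbance re-read at 570 nm. Percent aggregation derived from the absorbance change.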

Rattus norvegicus [3] = assay: Analgesic activity in acetic acid-induced pain Wistar rat model assessed as number of writhing at 20 mg/kg, po pretreated for 30 mins followed by acetic acid treatment measured for 30 mins by writhing test (reference value: 40.33 +/- 3.01); assay type: functional; details: 0.5 h
Gastric mucosa [4] = assay: Antioxidant activity in gastric mucosal tissue in Wistar rat assessed as increase in SOD level at 20 mg/kg, po; assay type: functional, organism-based
Summary of the method: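 Gastric tissue from fasted rats (dosed orally once daily for 3 days in 0.3% Na CMC) homogenized in cold PBS pH 7.4, centrifuged 1000 rpm, 10 min, 4 °C; protein by Bradford; SOD measured in supernatant per reported procedure.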

[5] = Toxicity in fasting Wistar rat assessed as ulceration at 10 mg/kg, po via gavage treated for 3 days consecutively by H and E staining based analysis (reference value: 0 %); assay type: organism-based; details: in vivo, 72 h, time 3 day
Summary of the method: (§1)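 Fasted rats, n = 6/group, gavaged once daily for 3 days in 0.3% Na CMC (vehicle control 0.3% CMC); killed under anaesthesia 6 h after day-3 dose; stomachs saline-washed, mucosa examined with hand lens; ulcer score, index and % ulceration by reported scoring; some stomachs formalin-fixed, H&E stained.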

Rattus norvegicus [6] = assay: Cardio-protective activity in ISO-treated Wistar rat assessed as decrease in serum LDH level at 20 mg/kg, po; assay type: functional, organism-based
Summary of the method: (§2)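 Rats (n = 6/group) given ISO 100 mg kg−1 s.c., then oral test compound in 0.3% CMC; vehicle controls. Retro-orbital blood, serum separated at 4000 rpm, 4 °C, 10 min; LDH and CK-MB by commercial kits; mean ± SD.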

Rattus norvegicus [7] = assay: Anti-inflammatory activity in carrageenan-induced paw edema Wistar rat model assessed as swelling thickness of paw at 20 mg/kg, po measured immediately by digital vernier caliper (reference value: 3.48 +/- 0.21 millimeter); assay type: functional
Rattus norvegicus [8] = assay: Anti-inflammatory activity in carrageenan-induced paw edema Wistar rat model assessed as decrease in TNF-alpha level in paw tissue at 5 to 20 mg/kg, po measured for 6 hrs by ELISA; assay type: functional, organism-based; details: dose 5-20 mg/kg
Summary of the method: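 Paw tissue taken from carrageenan-edema rats dosed orally at 5, 10 or 20 mg kg−1. Tissue rinsed in PBS pH 7.4, minced, homogenized, filtered and centrifuged at 2000 rpm for 20 min at 4 °C. Supernatant assayed by ELISA for PGE2, IL-6, TNF-α and IL-10. Data as mean ± SD.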

Gastric mucosa [9] = assay: Antioxidant activity in gastric mucosal tissue in Wistar rat assessed as decrease in nitrite level at 20 mg/kg, po; assay type: functional, organism-based
Summary of the method: (§3)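 Fasted rats (n = 6/group) gavaged once daily for 3 days in 0.3% Na CMC and sacrificed 6 h after the final dose. Randomly chosen stomachs homogenized in cold PBS pH 7.4 and centrifuged at 1000 rpm for 10 min at 4 °C. Supernatant protein measured by Bradford assay; GSH and nitrate then measured by reported methods.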

[10] = Toxicity in fasting Wistar rat assessed as ulceration at 5 mg/kg, po via gavage treated for 3 days consecutively by H and E staining based analysis (reference value: 0 %); assay type: organism-based; details: in vivo, 72 h, time 3 day; summary of the method: as §1
Rattus norvegicus [11] = assay: Anti-inflammatory activity in carrageenan-induced paw edema Wistar rat model assessed as swelling thickness of paw at 10 mg/kg, po measured after 1 hr by digital vernier caliper (reference value: 8.47 +/- 0.25 millimeter); assay type: functional
Rattus norvegicus [12] = assay: Anti-inflammatory activity in carrageenan-induced paw edema Wistar rat model assessed as swelling thickness of paw at 10 mg/kg, po measured immediately by digital vernier caliper (reference value: 3.48 +/- 0.21 millimeter); assay type: functional
Rattus norvegicus [13] = assay: Anti-inflammatory activity in arachidonic acid-induced paw edema Wistar rat model assessed as swelling thickness of paw at 10 mg/kg, po measured after 1 hr by digital vernier caliper (reference value: 6.51 +/- 0.37 millimeter); assay type: functional
Rattus norvegicus [14] = assay: Anti-inflammatory activity in carrageenan-induced paw edema Wistar rat model assessed as swelling thickness of paw at 5 mg/kg, po measured after 3 hrs by digital vernier caliper (reference value: 8.56 +/- 0.45 millimeter); assay type: functional
Gastric mucosa [15] = assay: Antioxidant activity in gastric mucosal tissue in Wistar rat assessed as increase in GSH level at 20 mg/kg, po; assay type: functional, organism-based; summary of the method: as §3
Rattus norvegicus [16] = assay: Cardio-protective activity in ISO-treated Wistar rat assessed as decrease in serum CK-MB level at 20 mg/kg, po; assay type: functional, organism-based; summary of the method: as §2
Rattus norvegicus [17] = assay: Anti-inflammatory activity in carrageenan-induced paw edema Wistar rat model assessed as swelling thickness of paw at 10 mg/kg, po measured after 2 hrs by digital vernier caliper (reference value: 8.65 +/- 0.53 millimeter); assay type: functional
Rattus norvegicus [18] = assay: Anti-inflammatory activity in carrageenan-induced paw edema Wistar rat model assessed as swelling thickness of paw at 20 mg/kg, po measured after 5 hrs by digital vernier caliper (reference value: 8.47 +/- 0.32 millimeter); assay type: functional
Rattus norvegicus [19] = assay: Anti-inflammatory activity in carrageenan-induced paw edema Wistar rat model assessed as swelling thickness of paw at 5 mg/kg, po measured after 6 hrs by digital vernier caliper (reference value: 8.33 +/- 0.42 millimeter); assay type: functional
[20] = biological target: T1, Prostaglandin G/H synthase 1 (Ovis aries, UniProt P05979); assay: Inhibition of ovine COX-1 using arachidonic acid as substrate in presence of hemin by TMPD reagent-based colorimetry
T1 sequence (P05979 whole entry): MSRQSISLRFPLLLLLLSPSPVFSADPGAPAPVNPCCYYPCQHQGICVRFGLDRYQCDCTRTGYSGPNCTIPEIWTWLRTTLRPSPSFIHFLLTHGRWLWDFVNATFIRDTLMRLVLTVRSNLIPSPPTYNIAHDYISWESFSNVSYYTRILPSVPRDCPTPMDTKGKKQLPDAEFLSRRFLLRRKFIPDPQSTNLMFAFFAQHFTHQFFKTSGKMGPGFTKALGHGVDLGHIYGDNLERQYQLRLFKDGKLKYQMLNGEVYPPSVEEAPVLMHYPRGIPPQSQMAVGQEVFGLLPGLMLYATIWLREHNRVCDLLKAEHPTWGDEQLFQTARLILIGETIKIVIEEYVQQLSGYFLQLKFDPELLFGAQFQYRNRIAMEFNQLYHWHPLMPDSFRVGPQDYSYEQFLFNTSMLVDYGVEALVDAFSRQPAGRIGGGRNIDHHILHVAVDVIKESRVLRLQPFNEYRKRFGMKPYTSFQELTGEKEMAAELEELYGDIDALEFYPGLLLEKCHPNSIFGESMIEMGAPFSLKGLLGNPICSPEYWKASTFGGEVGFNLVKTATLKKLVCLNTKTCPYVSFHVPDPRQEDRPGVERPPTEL

O=[N+]([O-])c1ccc(-c2nnc(CN3CCN(C(c4ccccc4)c4ccc(Cl)cc4)CC3)o2)cc1 (stereo not given)
Activity (Rattus norvegicus [1]): 5.74 mm
Activity (Rattus norvegicus [2]): Active
Activity (Rattus norvegicus [3]): 20.33
Activity (Gastric mucosa [4]): Active
Activity [5]: 4.85%
Activity (Rattus norvegicus [6]): Active
Activity (Rattus norvegicus [7]): 3.65 mm
Activity (Rattus norvegicus [8]): Active
Activity (Gastric mucosa [9]): Active
Activity [10]: 0.667%
Activity (Rattus norvegicus [11]): 5.32 mm
Activity (Rattus norvegicus [12]): 3.44 mm
Activity (Rattus norvegicus [13]): 2.3 mm
Activity (Rattus norvegicus [14]): 4.87 mm
Activity (Gastric mucosa [15]): Active
Activity (Rattus norvegicus [16]): Active
Activity (Rattus norvegicus [17]): 4.55 mm
Activity (Rattus norvegicus [18]): 3.96 mm
Activity (Rattus norvegicus [19]): 4.14 mm
IC50 [20]: 41.1 µM

Clc1ccc(-c2nnc(CN3CCN(C(c4ccccc4)c4ccc(Cl)cc4)CC3)o2)cc1 (stereo not given)
Activity (Rattus norvegicus [1]): 6.18 mm
Activity (Rattus norvegicus [2]): Active
Activity (Rattus norvegicus [3]): 17.83
Activity (Gastric mucosa [4]): Active
Activity [5]: 1.38%
Activity (Rattus norvegicus [6]): Active
Activity (Rattus norvegicus [7]): 3.43 mm
Activity (Rattus norvegicus [8]): Active
Activity (Gastric mucosa [9]): Active
Activity [10]: 0%
Activity (Rattus norvegicus [11]): 5.15 mm
Activity (Rattus norvegicus [12]): 3.21 mm
Activity (Rattus norvegicus [13]): 2.01 mm
Activity (Rattus norvegicus [14]): 4.67 mm
Activity (Gastric mucosa [15]): Active
Activity (Rattus norvegicus [16]): Active
Activity (Rattus norvegicus [17]): 3.96 mm
Activity (Rattus norvegicus [18]): 3.24 mm
Activity (Rattus norvegicus [19]): 4.14 mm
IC50 [20]: 34.1 µM
